According to ChEMBL document CHEMBL5036308, “Chiral Alkyl Groups at Position 3(1') of Pyropheophorbide-a Specify Uptake and Retention by Tumor Cells and Are Essential for Effective Photodynamic Therapy” (J Med Chem, 2021):
Calls of active or inactive are those of the source. The rule behind the calls is not given here.

Legend:
[1] = Drug uptake in human HN-143 T-EC cells assessed as drug retention at 1600 nM incubated for 24 hrs in presence of 10% fetal bovine by fluorescent microscopy imaging based analysis; type: ADME, cell-based; conditions: 1.6 µM
Method in brief: (§1)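 Cells incubated 24 h in medium with 10% serum and 1600 nM PS, then chased in PS-free medium for up to 72 h with daily medium changes. Cellular PS was measured daily by fluorescence microscopy; net fluorescence intensity per full image frame was quantified in arbitrary units.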

[2] = test system: FaDu-124; experiment: Binding affinity to human FaDu-124 cell membrane surface measured at 1600 nM incubated for 30 mins at 0 degC; type: tissue-based
Method in brief: (§2)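 FaDu-124 cells, 30 min on ice in serum-free DMEM with 1600 nM PS, then cell-associated fluorescence imaged. For diffusion into cells, cultures were then held 30 min at 37°C in fresh serum-free medium and imaged again.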

[3] = Drug uptake in human HN-143 T-EC cells assessed as drug retention at 1600 nM incubated for 24 hrs in presence of 10% fetal bovine serum measured after 72 hrs chase period by fluorescent microscopy imaging based analysis; type: ADME, cell-based; conditions: 1.6 µM; method in brief: as §1
[4] = Drug uptake in human FaDu-124 cell membrane assessed as drug internalization at 1600 nM incubated for 30 mins at 37 degC; type: ADME, cell-based; conditions: fadu-124, 0.5 h, 1.6 µM; method in brief: as §2
[5] = test system: TEC1-2; experiment: Binding affinity to human TEC1-2 cell plasma membrane assessed as drug retention at 1600 nM incubated for 24 hrs in presence of 10% fetal bovine serum measured after 48 hrs chase period by fluorescent microscopy; type: cell membranes
[6] = test system: HNT1; experiment: Binding affinity to human HNT1 cell plasma membrane with CFSE-labeled HN-87 T-Fb assessed as drug retention at 1600 nM incubated for 24 hrs in presence of 10% fetal bovine serum measured after 24 hrs chase period by fluorescent microscopy; type: cell membranes
Method in brief: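 HNT1 cells (p 72) co-cultured on collagen-1 with CFSE-stained HN-87 T-Fb fibroblasts (added to 24 h-old tumor cultures, grown 3–7 days to confluence). Treated 24 h with DMEM + 10% FBS and 1600 nM PS, chased 24 h in DMEM + 10% FBS, then fluorescence imaged under identical conditions.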

[7] = Drug uptake in human HN-T1 cells assessed as drug internalization at 1600 nM incubated for 24 hrs in presence of 10% fetal bovine serum measured after 24 hrs chase period by fluorescent microscopy; type: ADME, cell-based; conditions: hnt1, 24 h, 1.6 µM
[8] = Drug uptake in human HN-143-T-EC cells assessed as drug retention in mitochondria measured after 72 hrs chase period by fluorescent microscopy; type: ADME
[9] = Lipophilicity, logP of the compound; type: physicochemical; conditions: octanol/water
[10] = Drug uptake in human HN-143-T-EC cells assessed as drug retention in endoplasmic reticulum measured after 72 hrs by fluorescent microscopy; type: ADME, cell-based
[11] = Drug uptake in human L237 cells assessed as drug retention at 1600 nM incubated for 24 hrs in presence of 10% fetal bovine serum measured after 48 hrs chase period by fluorescent microscopy; type: ADME, cell-based; conditions: l237, 48 h, 1.6 µM
Method in brief: (§3)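 Confluent cultures (e.g. HN-77 T-EC, p 13) incubated 24 h in RPMI + 10% FBS with 1600 nM PS, then 48 h chase in RPMI + 10% FBS. Fluorescence images recorded and net fluorescence intensity quantified.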

[12] = Drug uptake in human HN-90 T-EC cells assessed as drug retention at 1600 nM incubated for 24 hrs in presence of 10% fetal bovine serum measured after 72 hrs chase period by fluorescent microscopy imaging based analysis; type: ADME, cell-based; conditions: 1.6 µM; method in brief: as §1
[13] = Drug uptake in human HNT1 cells assessed as drug retention at 1600 nM incubated for 24 hrs in presence of 10% fetal bovine serum measured after 48 hrs chase period by fluorescent microscopy; type: ADME, cell-based; conditions: hnt1, 48 h, 1.6 µM
[14] = Photoreactivation in human TEC21 cells assessed as STAT3cross-linking in presence of 10% fetal bovine serum under 665 nm light for 9 mins measured after 24 hrs by immune blot analysis; type: cell-based; conditions: tec-21, 0.15 h
Method in brief: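 TEC-21 cells (p 8) treated 24 h in RPMI + 10% FBS with PS, imaged, chased 48 h in RPMI + 10% FBS, then irradiated 9 min with 665 nm light (6 mW/cm²). Cells were extracted immediately and immunoblotted for STAT3 crosslinking, EGFR and phospho-p38 MAPK.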

[15] = Drug uptake in human FaDu-124 cells assessed as drug retention at 1600 nM incubated for 24 hrs in presence of 10% fetal bovine serum measured after 48 hrs chase period by fluorescent microscopy; type: ADME, cell-based; conditions: fadu-124, 48 h, 1.6 µM
[16] = Drug uptake in human HNT1 cells assessed as drug retention at 1600 nM incubated for 24 hrs in presence of 10% fetal bovine serum measured after 24 hrs chase period by fluorescent microscopy; type: ADME, cell-based; conditions: hnt1, 24 h, 1.6 µM
[17] = Drug uptake in human HNT1 cells with CFSE-labeled HN-101 T-Fb assessed as drug retention at 1600 nM incubated for 24 hrs in presence of 10% fetal bovine serum measured after 24 hrs chase period by fluorescent microscopy; type: ADME, cell-based; conditions: hnt1, 24 h, 1.6 µM
Method in brief: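 Co-cultures of HNT1 cells (p 103) with CFSE-labeled HN-101 T-Fb on collagen-1 matrix; 24 h in DMEM + 10% FBS with 1600 nM PS, then 24 h chase in PS-free medium; cell-associated fluorescence imaged by microscopy.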

[18] = Drug uptake in human HN-T1 cells assessed as drug retention at 1600 nM incubated for 24 hrs in presence of 10% fetal bovine serum measured after 72 hrs chase period by fluorescent microscopy imaging based analysis; type: ADME, cell-based; conditions: hnt1, 72 h, 1.6 µM; method in brief: as §1
[19] = Drug uptake in human TEC-21 cells assessed as drug retention at 1600 nM incubated for 24 hrs in presence of 10% fetal bovine serum measured after72 hrs chase period by fluorescent microscopy imaging based analysis; type: ADME, cell-based; conditions: tec-21, 72 h, 1.6 µM; method in brief: as §1
[20] = Drug uptake in human HN-77 T-EC cells assessed as drug retention at 1600 nM incubated for 24 hrs in presence of 10% fetal bovine serum measured after 48 hrs chase period by fluorescent microscopy; type: ADME, cell-based; conditions: 1.6 µM; method in brief: as §3
[21] = Drug uptake in human TEC-1 cells assessed as drug retention at 1600 nM incubated for 24 hrs in presence of 10% fetal bovine serum measured after 48 hrs chase period by fluorescent microscopy; type: ADME, cell-based; conditions: tec-1, 48 h, 1.6 µM; method in brief: as §3
[22] = Drug uptake in human FaDu clone 49 cells assessed as drug retention at 1600 nM incubated for 24 hrs in presence of 10% fetal bovine serum measured after 72 hrs chase period by fluorescent microscopy imaging based analysis; type: ADME, cell-based; conditions: fadu clone 49, 72 h, 1.6 µM; method in brief: as §1
[23] = Drug uptake in human HN-142 T-EC cells assessed as drug retention at 1600 nM incubated for 24 hrs in presence of 10% fetal bovine serum measured after 48 hrs chase period by fluorescent microscopy; type: ADME, cell-based; conditions: 1.6 µM; method in brief: as §3

CCCCCCSC(C)c1c(C)c2cc3nc(c4c5[nH]c(cc6nc(cc1[nH]2)C(C)=C6CC)c(C)c5C(=O)C4)[C@@H](CCC(=O)O)C3C (stereo not given in full)
Drug uptake [1]: Active
Activity [2]: Active
Drug uptake [3]: Active
Drug uptake [4]: Active

CCCCC(C)OCc1c(C)c2cc3nc(c4c5[nH]c(cc6nc(cc1[nH]2)C(C)=C6CC)c(C)c5C(=O)C4)[C@@H](CCC(=O)OC)C3C (stereo not given in full)
Activity [5]: inactive
Activity [6]: inactive

CCCCc1c(C)c2cc3nc(c4c5[nH]c(cc6nc(cc1[nH]2)C(C)=C6CC)c(C)c5C(=O)C4)[C@@H](CCC(=O)O)C3C (stereo not given in full)
Drug uptake [7]: Active

CCCCCCOC(CCC)c1c(C)c2cc3nc(c4c5[nH]c(cc6nc(cc1[nH]2)C(C)=C6CC)c(C)c5C(=O)C4)[C@@H](CCC(=O)O)C3C (stereo not given in full)
Drug uptake [8]: Active
Drug uptake [1]: Active
logP [9]: 6.01
Drug uptake [3]: Active
Drug uptake [10]: Active

CCCCCCOC(C)c1c(C)c2cc3nc(c4c5[nH]c(cc6nc(cc1[nH]2)C(C)=C6CC)c(C)c5C(=O)C4)[C@@H](CCC(=O)OC)C3C (stereo not given in full)
Drug uptake [8]: Active
Activity [2]: Active
Drug uptake [3]: Active
Drug uptake [4]: Active
Drug uptake [10]: Active

CCCCc1c(C)c2cc3nc(c4c5[nH]c(cc6nc(cc1[nH]2)C(C)=C6CC)c(C)c5C(=O)C4)[C@@H](CCC(=O)OC)C3C (stereo not given in full)
Drug uptake [7]: Active

C=Cc1c(C)c2cc3nc(c4c5[nH]c(cc6nc(cc1[nH]2)C(C)=C6CC)c(C)c5C(=O)C4)[C@@H](CCC(=O)O)C3C (stereo not given in full)
Activity [2]: inactive

CCCCCCOCc1c(C)c2cc3nc(c4c5[nH]c(cc6nc(cc1[nH]2)C(C)=C6CC)c(C)c5C(=O)C4)[C@@H](CCC(=O)OC)C3C (stereo not given in full)
Activity [5]: inactive
Activity [6]: inactive

CCCCCCOC(C)c1c(C)c2cc3nc(c4c5[nH]c(cc6nc(cc1[nH]2)C(C)=C6CC)c(C)c5C(=O)C4)[C@@H](CCC(=O)O)C3C (stereo not given in full)
Drug uptake [11]: Not Active
Drug uptake [8]: Active
Drug uptake [12]: Active
Drug uptake [1]: Active
Drug uptake [13]: Not Active
Activity [14]: 0.4%
logP [9]: 6.01
Drug uptake [15]: Not Active
Drug uptake [16]: Not Active
Drug uptake [17]: Active
Drug uptake [18]: Active
Activity [2]: Active
Drug uptake [19]: Active
Drug uptake [20]: Not Active
Drug uptake [21]: Not Active
Drug uptake [3]: Active
Drug uptake [4]: Active
Drug uptake [22]: Active
Drug uptake [23]: Not Active
